Screening data (PubChem)
Shown are actives, neighbours in structure and some others; about 2.5% of the full set was active somewhere.
PRMT1 inh: PRMT1 methyltransferase inhibitors, primary screen, biochemical, fluorescence polarization | Protein arginine N-methyltransferase 1 (Homo sapiens), Q99873 | recombinant PRMT1, activity-based probe fluorescence polarization | inhibition, % at 2.79 µM | 370,000 compounds, 1.3% hits;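 active = inhibition above about 21% made by adding two undisclosed values, limit read from the data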
TDP2 inh: human TDP2 enzyme inhibitors, primary screen, biochemical, epi absorbance, recombinant enzyme; inhibition, % at 12.8 µM; Tyrosyl-DNA phosphodiesterase 2 (Homo sapiens), O95551; 370,000 compounds, 0.34% hits; T5PNP hydrolysis, p-nitrophenol absorbance 415 nm;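 active = inhibition above the mean of all tested compounds plus 3 SD, set per campaign, cut at about 25% in these data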
Target sequence (O95551 whole entry, looked up): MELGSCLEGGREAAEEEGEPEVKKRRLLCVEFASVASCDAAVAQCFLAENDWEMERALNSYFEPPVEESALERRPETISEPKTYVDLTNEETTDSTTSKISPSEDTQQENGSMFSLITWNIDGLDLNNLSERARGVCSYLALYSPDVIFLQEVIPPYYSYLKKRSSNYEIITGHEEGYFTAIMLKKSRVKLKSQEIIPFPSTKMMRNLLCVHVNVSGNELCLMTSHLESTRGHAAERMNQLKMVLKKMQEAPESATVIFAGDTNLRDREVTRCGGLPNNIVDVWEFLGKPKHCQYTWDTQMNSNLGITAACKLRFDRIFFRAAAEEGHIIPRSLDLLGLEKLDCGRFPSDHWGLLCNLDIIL
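Test system: Human TDP2 enzyme | Reagent: 5 mM T5PNP | Compound dosing: 12.8 µM single point, 1% DMSO | Incubation: Enzyme reaction with compound for 2 h at 37 °C | Technique: p-Nitrophenol epi absorbance | Read-out: % inhibition relative to enzyme-containing and enzyme-free wells | Benchmarks: High control without enzyme, low control DMSO plus TDP2 | Replicates: Singlicate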
Fh CTSL1 inh: Fasciola hepatica cathepsin L1 inhibitors, primary screen, counter-screen for PFM18AAP inhibitor project, biochemical, QFRET, fluorogenic peptide substrate. recombinant F. hepatica cathepsin L1, Z-Leu-Arg-MCA fluorescence. 300,000 compounds, 0.49% hits. inhibition, % at 5.96 µM. AID 1906, 2009;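 active = inhibition above the mean of all tested compounds plus 3 SD, set per screening campaign, cut at about 17% in these data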
PAD4 FP inh: human PAD4 inhibitors, primary screen, biochemical, fluorescence polarization, 1536-well format. recombinant PAD4, RCA probe fluorescence polarization. inhibition, % at 6.36 µM. 330,000 compounds, 0.41% hits;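 active = percent inhibition above a cutoff equal to the mean of all tested compounds plus 3 SD, cut at about 15% in these data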
GSTO1 counter: inhibitors of recombinant GSTO1, primary screen, counter-screen for RBBP9 inhibitor project, biochemical, fluorescence polarization; Glutathione S-transferase omega-1 (Homo sapiens), P78417; activity-based probe fluorescence polarization; inhibition, % at 5.96 µM; 300,000 compounds, 1.1% hits;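 active = inhibition above the campaign mean inhibition plus 3 SD, cut at about 35% in these data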
Target sequence (P78417 whole entry, looked up): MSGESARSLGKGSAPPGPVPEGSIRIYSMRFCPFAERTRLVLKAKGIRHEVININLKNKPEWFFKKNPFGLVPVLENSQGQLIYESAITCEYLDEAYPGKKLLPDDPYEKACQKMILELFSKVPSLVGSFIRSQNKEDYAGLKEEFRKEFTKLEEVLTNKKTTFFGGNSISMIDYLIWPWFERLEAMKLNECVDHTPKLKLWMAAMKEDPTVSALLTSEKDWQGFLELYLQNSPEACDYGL
PRMT1 confirm: PRMT1 methyltransferase inhibitors, confirmation, biochemical, fluorescence polarization, triplicate; shares compounds with PRMT1 inh; recombinant His-PRMT1, activity-based probe fluorescence polarization; inhibition, % at 2.79 µM; 3,300 compounds, 42% hits; AID 687036, 2013;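 active = mean inhibition across replicates above the hit cutoff derived for the earlier primary screen, cut at about 22% in these data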
Hits are given with their value; n = inactive; x = no result shown.

SMILES | PRMT1 inh | TDP2 inh | Fh CTSL1 inh | PAD4 FP inh | GSTO1 counter | PRMT1 confirm
O=C(CCCSc1ccccc1)Nc1nc(-c2ccco2)c(-c2ccco2)s1 | 44 | n | n | n | n | n
O=[N+]([O-])c1ccc(Sc2ncccn2)c([N+](=O)[O-])c1 | n | n | n | n | n | x
Cc1ccc2c(c1)CCCN2CC(=O)N(C)c1c(N)n(Cc2ccccc2)c(=O)[nH]c1=O | 33 | n | x | n | x | n
Cc1ccc(C(=O)CC(SCC(=O)O)c2ccc([N+](=O)[O-])cc2)cc1 (centres undefined) | n | n | n | n | n | x
Cc1[nH]c2ccccc2c1CCN(Cc1cccs1)C(=O)Nc1cccc2c1OCO2 | n | n | x | x | x | x
CCCC[n+]1c(C)sc2ccc(C)cc21 | 42 | n | n | n | n | n
CCN1Cc2nnn(Cc3ccccc3)c2-c2cc(N3CCCC3)ccc2S1(=O)=O | n | n | x | x | x | x
COC(=O)C1CN(Cc2ccccc2)CCS(=O)(=O)N1Cc1cn(Cc2ccccc2)nn1 (centres undefined) | n | n | x | x | x | x
N#CC1=C(N)OC2=C(CN(Cc3ccccc3)C/C2=C\c2cccnc2)C1c1cccnc1 (centres undefined) | n | n | n | n | n | x
O=C(CNC(=O)c1ccc(Cl)cc1Cl)OCC(=O)N1CCN(c2ccccc2)CC1 | n | n | x | x | x | x
O=C(COC(=O)C1CCN(c2ccc(C(F)(F)F)cn2)CC1)c1ccc(Cl)cc1 | n | n | n | n | n | x
Cc1cc(C)cc(N2C(=O)CC(Sc3ncn[nH]3)C2=O)c1 (centres undefined) | 29 | n | n | n | n | 43
Cc1nc2sc(C(c3ccco3)N3CCN(c4cccc(Cl)c4)CC3)c(O)n2n1 (centres undefined) | 65 | n | n | n | n | n
CCc1ccc(/C=C/C(=O)c2cc(Br)ccc(=O)c2O)cc1 | 32 | n | n | n | n | n
O=C(OCCN1C(=O)c2cccc3c(N4CCOCC4)ccc(c23)C1=O)c1ccccc1Cl | 78 | n | n | n | n | 65
Cc1cc(C)c(NC(=O)/C=C\C(=O)O)c([N+](=O)[O-])c1 | 81 | n | n | n | n | 37
O=C(O)CCc1ccc(-c2ccccc2)n1Cc1ccco1 | 33 | n | n | n | n | n
O=C(Nc1c(-c2ccc(F)cc2)nc2ncccn12)C1CC1 | n | n | x | x | x | x
CCOc1ccc2nc(SC3CC(=O)N(c4cccc(OC)c4)C3=O)sc2c1 (centres undefined) | 38 | n | n | n | n | 26
CCOC(=O)c1c(C)nsc1NCc1ccccc1 | 28 | n | n | n | n | n
O=S(=O)(CC1NCc2ccccc21)NCCc1ccccc1 (centres undefined) | n | n | x | x | x | x
CCOC(=O)c1sc(NNC(=O)c2ccc(F)cc2)nc1C | 42 | n | n | n | n | n
CCc1ccccc1CNC(=O)C1CCC(CNS(=O)(=O)c2cccc3cccnc23)CC1 (centres undefined) | n | n | x | x | x | x
Cc1ccc(-n2c(SCC(=O)Nc3ccccc3-c3ccccc3)nnc2-c2ccco2)cc1 | n | n | x | x | x | x
Cc1ccc(-c2nc3ncccn3c2Nc2ccccc2C)o1 | 42.1 | n | n | n | n | n
SMILES | PRMT1 inh | TDP2 inh | Fh CTSL1 inh | PAD4 FP inh | GSTO1 counter | PRMT1 confirm
O=C(c1ccc(F)cc1F)N(Cc1ccccn1)CC1CCCO1 (centres undefined) | n | n | x | x | x | x
CC(=O)Oc1ccc2oc(/C=C/N(C)C)c([N+](=O)[O-])c2c1 | n | n | n | n | n | x
CC(C)(C)OC(=O)N1CCC(C(=O)N[C@@H](Cc2ccccc2)C(=O)O)(c2ccccc2)CC1 | n | n | n | n | n | x
O=C(NCc1ccco1)c1cc2cc(Br)ccc2o1 | 31 | n | n | n | n | 25
CN(C)CCNc1ccc(CO)c2sc3ccc(O)cc3c(=O)c12 | n | n | x | x | x | x
COc1ccc(NC(=O)CCNC(=O)Cn2cnc3sc4c(c3c2=O)CCCC4)c(OC)c1 | n | n | n | n | n | x
Nc1cccc2c1C(=O)N(C(=O)c1ccco1)C2=O | n | n | n | n | n | x
CCCN(C(=O)c1cc(-c2ccco2)nc2ccccc12)c1c(N)n(Cc2ccccc2)c(=O)[nH]c1=O | 32.9 | n | n | n | n | n
CCOC(=O)N1CCN(C(=O)C[C@@H]2C(=O)N3CCCC4=C3[C@@]2(C(=O)OCC)CCC4)CC1 | n | n | x | x | x | x
Cc1cc(C(=O)CSc2nnc(N)s2)c(C)n1CCc1ccc(Cl)cc1 | n | n | n | n | n | x
CCOC(=O)CCN(Cc1sccc1C)S(=O)(=O)c1ccc(F)cc1 | n | n | n | n | n | x
CC(=O)Nc1sc2c(c1-c1nc3ccccc3s1)CCN(C(C)C)CC2 | 37 | n | x | x | x | n
CCOC(=O)C1=Nc2cccc3c(O)ccc1c23 | 75 | n | x | x | x | 80
COC(=O)[C@]12C[C@H](CC(=O)NCc3ccc(OC)c(OC)c3)C(=O)N(Cc3ccc4c(c3)OCO4)C1=C[C@H](C(C)C)O[C@@H]2C1CC1 | n | n | x | x | x | x
O=c1oc2cc(O)ccc2cc1-c1nc2ccccc2o1 | 71 | n | x | x | x | 68
CCOC(=O)CC[C@@]1(C(=O)OCC)C[C@@H](CC(=O)NCc2ccc(OC)c(OC)c2)C(=O)N2CCCC=C21 | n | n | x | x | x | x
COc1ccc(C2C(C(=O)Nc3ccc(F)cc3F)CCC(=O)N2c2ccc(OC)cc2)cc1 (centres undefined) | n | n | x | x | x | x
Cc1cc(C(=O)O[C@H]2CCC[C@@]3(C(=O)N(Cc4ccccc4)c4ccccc43)[C@H]2NC(=O)CCc2ccccc2)no1 | n | n | x | x | x | x
COc1ccccc1Cc1c(-c2ccco2)nc2ccc(Cl)cn12 | 28 | n | x | x | x | n
O=C(O)/C=C/C(=O)Nc1ccc(OC(F)(F)F)cc1 | n | n | n | n | n | x
Cc1[nH]n(-c2ccccc2)c(=O)c1Sc1ccc(Cl)cc1 | n | n | n | n | n | x
Cc1cc(C)c2c(=O)n(CC(=O)NC3CCCC3)sc2n1 | 83 | n | n | n | n | 89
COc1ccc(-n2c(Cc3cccs3)nnc2SCC(=O)Nc2cccc3ccccc23)cc1 | n | n | x | x | x | x
COc1ccc(C(C#N)=C2C=CC(=NO)C=C2)cc1 | 27.9 | n | n | n | n | n
CCCC1S/C(=N/N=C/c2ccco2)NC1=O (centres undefined) | n | n | n | n | n | x
NC(=O)c1ccc(SCC(=O)OCC(=O)N2CCCCC2)c([N+](=O)[O-])c1 | n | n | n | n | n | x
CC(=Nc1ccc(Br)cc1)c1sc2ccccc2c1O | 28.4 | n | n | n | n | n
O=C(Nc1nccs1)C(Br)C(Br)c1ccccc1 (centres undefined) | 65 | n | n | n | n | 59
CCCOc1ccc(N2C(=O)CC(SCC(N)C(=O)OCC)C2=O)cc1 (centres undefined) | 27 | n | n | n | n | 23
